This note sets out measurements from ChEMBL document CHEMBL1141179 (J Med Chem, 2005).

Assay [1] deals with Somatostatin receptor type 5 (Homo sapiens, UniProt P35346). In words: Inhibition of 125I-[Leu8,D-Trp22,Tyr25]SRIF-28 binding to human somatostatin receptor type 5. In short, it runs like this: (§1)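 Human sst1 or sst5 receptor stably expressed in CHO-K1 cells. 20 µm cryostat sections of cell membrane pellets were used for receptor autoradiography. IC50 (nM) came from competitive radioligand displacement. Values are mean ± SEM when N ≥ 3; otherwise mean with single values.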

Assay [2] has as its target Somatostatin receptor type 3 (Homo sapiens, UniProt P32745). In words: Inhibition of 125I-[Leu8,D-Trp22,Tyr25]SRIF-28 binding to human somatostatin receptor type 3. In short, it runs like this: (§2)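 Human sst2 or sst3 receptor stably expressed in CCL39 cells. 20 µm cryostat sections of cell membrane pellets were used for autoradiographic binding. IC50 (nM) came from competitive displacement. Values are mean ± SEM when N ≥ 3; otherwise mean with single values.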

Assay [3] addresses Somatostatin receptor type 1 (Homo sapiens, UniProt P30872). In words: Inhibition of 125I-[Leu8,D-Trp22,Tyr25]SRIF-28 binding to human somatostatin receptor type 1. In short, it runs like this: as §1
Assay [4] has as its target Somatostatin receptor type 4 (Homo sapiens, UniProt P31391). Put plainly: Inhibition of 125I-[Leu8,D-Trp22,Tyr25]SRIF-28 binding to human somatostatin receptor type 4.
Assay [5] concerns the target Somatostatin receptor type 2 (Homo sapiens, UniProt P30874). Put plainly: Inhibition of 125I-[Leu8,D-Trp22,Tyr25]SRIF-28 binding to human somatostatin receptor type 2. In short, it runs like this: as §2

Molecules are shown by their SMILES.

Sequence of Somatostatin receptor type 1 (P30872 whole entry): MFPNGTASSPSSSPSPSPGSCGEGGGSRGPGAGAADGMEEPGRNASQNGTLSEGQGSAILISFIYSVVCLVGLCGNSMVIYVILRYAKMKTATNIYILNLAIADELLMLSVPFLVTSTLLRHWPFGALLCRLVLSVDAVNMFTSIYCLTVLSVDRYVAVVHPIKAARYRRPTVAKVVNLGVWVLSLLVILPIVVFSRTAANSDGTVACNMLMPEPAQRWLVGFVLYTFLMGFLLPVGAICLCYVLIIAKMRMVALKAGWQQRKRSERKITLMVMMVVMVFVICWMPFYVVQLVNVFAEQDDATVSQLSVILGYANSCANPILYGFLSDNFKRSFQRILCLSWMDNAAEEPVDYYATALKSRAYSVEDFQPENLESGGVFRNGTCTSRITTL
Sequence of Somatostatin receptor type 5 (P35346 whole entry): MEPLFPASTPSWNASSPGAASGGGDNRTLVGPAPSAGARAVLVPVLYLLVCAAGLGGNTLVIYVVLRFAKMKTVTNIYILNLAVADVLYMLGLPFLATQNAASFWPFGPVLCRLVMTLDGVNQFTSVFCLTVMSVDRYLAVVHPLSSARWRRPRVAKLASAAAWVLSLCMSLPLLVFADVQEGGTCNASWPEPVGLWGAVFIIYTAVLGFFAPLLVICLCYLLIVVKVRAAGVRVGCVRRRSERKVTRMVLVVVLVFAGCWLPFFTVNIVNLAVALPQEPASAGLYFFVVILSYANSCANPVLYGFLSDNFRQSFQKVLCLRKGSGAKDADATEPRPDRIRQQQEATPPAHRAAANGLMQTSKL
Sequence of Somatostatin receptor type 3 (P32745 whole entry): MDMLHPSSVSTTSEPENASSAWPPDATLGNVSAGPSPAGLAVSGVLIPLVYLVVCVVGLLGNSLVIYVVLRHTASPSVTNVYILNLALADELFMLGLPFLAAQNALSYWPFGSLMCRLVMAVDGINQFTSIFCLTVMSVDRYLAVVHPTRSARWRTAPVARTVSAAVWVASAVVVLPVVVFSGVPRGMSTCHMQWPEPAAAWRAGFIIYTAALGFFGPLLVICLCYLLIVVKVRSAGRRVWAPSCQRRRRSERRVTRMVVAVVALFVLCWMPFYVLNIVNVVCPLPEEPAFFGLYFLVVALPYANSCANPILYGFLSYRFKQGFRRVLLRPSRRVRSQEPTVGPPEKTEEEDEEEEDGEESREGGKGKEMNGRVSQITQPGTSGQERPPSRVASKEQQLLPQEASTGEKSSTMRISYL
Sequence of Somatostatin receptor type 4 (P31391 whole entry): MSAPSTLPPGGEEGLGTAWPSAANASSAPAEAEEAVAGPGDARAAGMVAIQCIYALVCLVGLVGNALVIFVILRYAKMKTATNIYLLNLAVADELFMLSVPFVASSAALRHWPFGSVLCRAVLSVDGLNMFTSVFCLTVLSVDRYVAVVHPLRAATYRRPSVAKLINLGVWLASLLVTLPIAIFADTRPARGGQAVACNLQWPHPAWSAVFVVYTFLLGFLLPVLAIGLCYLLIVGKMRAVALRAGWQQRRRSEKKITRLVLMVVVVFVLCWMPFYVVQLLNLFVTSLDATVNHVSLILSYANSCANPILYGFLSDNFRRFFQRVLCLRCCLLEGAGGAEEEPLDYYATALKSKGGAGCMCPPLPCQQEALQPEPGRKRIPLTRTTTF
Sequence of Somatostatin receptor type 2 (P30874 whole entry): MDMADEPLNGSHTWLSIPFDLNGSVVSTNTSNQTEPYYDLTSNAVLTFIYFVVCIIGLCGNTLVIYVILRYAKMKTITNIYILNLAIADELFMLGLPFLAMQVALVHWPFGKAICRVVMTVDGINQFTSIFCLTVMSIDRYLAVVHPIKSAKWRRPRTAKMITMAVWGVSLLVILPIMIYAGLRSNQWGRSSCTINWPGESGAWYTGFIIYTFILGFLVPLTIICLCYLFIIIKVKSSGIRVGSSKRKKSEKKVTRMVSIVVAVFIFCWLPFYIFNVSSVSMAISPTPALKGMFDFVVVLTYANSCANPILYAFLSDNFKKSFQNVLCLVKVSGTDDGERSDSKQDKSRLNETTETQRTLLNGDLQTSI

With `CC(C)NCc1ccc(C[C@@H]2NC(=O)[C@@H](Cc3c[nH]c4ccccc34)NC(=O)[C@H](Cc3ccccc3)NC(=O)[C@@H]3CCC(=O)NCCCC[C@H](NC(=O)[C@H]([C@@H](C)O)NC2=O)C(=O)N[C@@H]([C@@H](C)O)C(=O)N[C@@H](CO)C(=O)N[C@H](C(=O)O)CSSC[C@H](NC(=O)[C@@H](N)Cc2ccc(O)cc2)C(=O)N[C@@H](CCCCN)C(=O)N3)cc1`, the 50% inhibitory concentration (IC50) in assay [1], in assay [2], in assay [3], in assay [4] and in assay [5] was greater than 1 µM each time.

With `C[C@@H](O)[C@@H]1NC(=O)[C@H](CCCCN)NC(=O)[C@@H](Cc2c[nH]c3ccccc23)NC(=O)[C@H](Cc2ccccc2)NC(=O)[C@H](Cc2ccccc2)NC(=O)[C@H](CCCCN)NC(=O)[C@@H](N)CSSC[C@@H](C(=O)O)NC(=O)[C@H](Cc2ccccc2)NC1=O`, the half-maximal inhibitory concentration (IC50) amounted to 0.013 µM in assay [1]; 0.039 µM in assay [2]; 0.0053 µM in assay [3]; 0.0006 µM in assay [4]; 0.015 µM in assay [5].

As to `CC(C)NCc1ccc(C[C@@H]2NC(=O)[C@@H](Cc3c[nH]c4ccccc34)NC(=O)[C@H]3CCC(=O)NCC[C@H](NC(=O)[C@H]([C@@H](C)O)NC2=O)C(=O)N[C@@H]([C@@H](C)O)C(=O)N[C@@H](CO)C(=O)N[C@H](C(=O)O)CSSC[C@H](NC(=O)[C@@H](N)Cc2ccc(O)cc2)C(=O)N[C@@H](CCCCN)C(=O)N[C@@H](Cc2ccccc2)C(=O)N3)cc1`, the IC50 in assay [1], in assay [2], in assay [3], in assay [4] and in assay [5] was greater than 1 µM throughout.

With `CC(C)NCc1ccc(C[C@@H]2NC(=O)[C@@H](Cc3c[nH]c4ccccc34)NC(=O)[C@H](Cc3ccccc3)NC(=O)[C@@H]3CC(=O)NC[C@H](NC(=O)[C@H](Cc4ccccc4)NC(=O)[C@H]([C@@H](C)O)NC2=O)C(=O)N[C@@H](CO)C(=O)N[C@H](C(=O)O)CSSC[C@H](NC(=O)[C@@H](N)Cc2ccc(O)cc2)C(=O)N[C@@H](CCCCN)C(=O)N3)cc1`, the IC50 in assay [1], in assay [2], in assay [3], in assay [4] and in assay [5] was greater than 1 µM each time.

Turning to `CC(C)NCc1ccc(C[C@@H]2NC(=O)[C@@H](Cc3c[nH]c4ccccc34)NC(=O)[C@H](Cc3ccccc3)NC(=O)[C@@H]3CCC(=O)NCC[C@H](NC(=O)[C@H](Cc4ccccc4)NC(=O)[C@H]([C@@H](C)O)NC2=O)C(=O)N[C@@H](CO)C(=O)N[C@H](C(=O)O)CSSC[C@H](NC(=O)[C@@H](N)Cc2ccc(O)cc2)C(=O)N[C@@H](CCCCN)C(=O)N3)cc1`, the IC50 in assay [1] is greater than 1 µM; in assay [2], greater than 1 µM; in assay [3] it was 0.104 µM; in assay [4], greater than 1 µM; in assay [5] it was greater than 1 µM.

Regarding `CC(C)NCc1ccc(C[C@@H]2NC(=O)[C@@H](Cc3c[nH]c4ccccc34)NC(=O)[C@@H]3CCC(=O)NCCCC[C@H](NC(=O)[C@H]([C@@H](C)O)NC2=O)C(=O)N[C@@H]([C@@H](C)O)C(=O)N[C@@H](CO)C(=O)N[C@H](C(=O)O)CSSC[C@H](NC(=O)[C@@H](N)Cc2ccc(O)cc2)C(=O)N[C@@H](CCCCN)C(=O)N[C@@H](Cc2ccccc2)C(=O)N3)cc1`, the IC50 in assay [1], in assay [2], in assay [3], in assay [4] and in assay [5] was greater than 1 µM throughout.

`CC(C)NCc1ccc(C[C@@H]2NC(=O)[C@@H](Cc3c[nH]c4ccccc34)NC(=O)[C@@H]3CC(=O)NC[C@H](NC(=O)[C@H](Cc4ccccc4)NC(=O)[C@H]([C@@H](C)O)NC2=O)C(=O)N[C@@H](CO)C(=O)N[C@H](C(=O)O)CSSC[C@H](NC(=O)[C@@H](N)Cc2ccc(O)cc2)C(=O)N[C@@H](CCCCN)C(=O)N[C@@H](Cc2ccccc2)C(=O)N3)cc1`: the IC50 in assay [1], in assay [2], in assay [3], in assay [4] and in assay [5] was greater than 1 µM throughout.

As to `C[C@@H](O)[C@@H]1NC(=O)[C@H](CCCCN)NC(=O)[C@@H](Cc2c[nH]c3ccccc23)NC(=O)[C@H](Cc2ccccc2)NC(=O)[C@@H](N)CSSC[C@@H](C(=O)O)NC(=O)[C@H](Cc2ccccc2)NC1=O`, the IC50 in assay [1] was greater than 1 µM; in assay [2], greater than 1 µM; in assay [3] it was greater than 1 µM; in assay [4] it was 0.229 µM; in assay [5], 0.531 µM.

For the molecule `C[C@@H](O)[C@@H]1NC(=O)[C@H](CCCCN)NC(=O)[C@@H](Cc2c[nH]c3ccccc23)NC(=O)[C@H](Cc2ccccc2)NC(=O)[C@H](Cc2ccccc2)NC(=O)[C@@H](N)CSSC[C@@H](C(=O)O)NC1=O`, the IC50 in assay [1] is greater than 1 µM; in assay [2], greater than 1 µM; in assay [3] it was greater than 1 µM; in assay [4] it was greater than 1 µM; in assay [5], 0.598 µM.

Regarding `CC(C)NCc1ccc(C[C@@H]2NC(=O)[C@@H](Cc3c[nH]c4ccccc34)NC(=O)[C@H]3CCC(=O)NCC[C@@H](NC(=O)[C@H]([C@@H](C)O)NC2=O)C(=O)N[C@@H]([C@@H](C)O)C(=O)N[C@@H](CO)C(=O)N[C@H](C(=O)O)CSSC[C@H](NC(=O)[C@@H](N)Cc2ccc(O)cc2)C(=O)N[C@@H](CCCCN)C(=O)N[C@@H](Cc2ccccc2)C(=O)N3)cc1`, the IC50 in assay [1], in assay [2], in assay [3], in assay [4] and in assay [5] was greater than 1 µM each time.

Regarding `CC(C)NCc1ccc(C[C@@H]2NC(=O)[C@@H](Cc3c[nH]c4ccccc34)NC(=O)[C@@H]3CCC(=O)NCC[C@H](NC(=O)[C@H](Cc4ccccc4)NC(=O)[C@H]([C@@H](C)O)NC2=O)C(=O)N[C@@H](CO)C(=O)N[C@H](C(=O)O)CSSC[C@H](NC(=O)[C@@H](N)Cc2ccc(O)cc2)C(=O)N[C@@H](CCCCN)C(=O)N[C@@H](Cc2ccccc2)C(=O)N3)cc1`, the IC50 in assay [1] is greater than 1 µM; in assay [2], greater than 1 µM; in assay [3] it was 0.241 µM; in assay [4], greater than 1 µM; in assay [5], greater than 1 µM.

Turning to `CC(C)NCc1ccc(C[C@@H]2NC(=O)[C@@H](Cc3c[nH]c4ccccc34)NC(=O)[C@H](Cc3ccccc3)NC(=O)[C@@H]3CCC(=O)NCC[C@H](NC(=O)[C@H]([C@@H](C)O)NC2=O)C(=O)N[C@@H]([C@@H](C)O)C(=O)N[C@@H](CO)C(=O)N[C@H](C(=O)O)CSSC[C@H](NC(=O)[C@@H](N)Cc2ccc(O)cc2)C(=O)N[C@@H](CCCCN)C(=O)N3)cc1`, the IC50 is greater than 1 µM in assay [1]; greater than 1 µM in assay [2]; 0.597 µM in assay [3]; greater than 1 µM in assay [4]; greater than 1 µM in assay [5].

In the case of `CC(C)NCc1ccc(C[C@@H]2NC(=O)[C@@H](Cc3c[nH]c4ccccc34)NC(=O)[C@H](Cc3ccccc3)NC(=O)[C@H]3CCC(=O)NCC[C@@H](NC(=O)[C@H]([C@@H](C)O)NC2=O)C(=O)N[C@@H]([C@@H](C)O)C(=O)N[C@@H](CO)C(=O)N[C@H](C(=O)O)CSSC[C@H](NC(=O)[C@@H](N)Cc2ccc(O)cc2)C(=O)N[C@@H](CCCCN)C(=O)N3)cc1`, the concentration for half-maximal inhibition (IC50) in assay [1], in assay [2], in assay [3], in assay [4] and in assay [5] was greater than 1 µM each time.

As to `NCCCC[C@@H]1NC(=O)[C@@H](Cc2c[nH]c3ccccc23)NC(=O)[C@H](Cc2ccccc2)NC(=O)[C@H](Cc2ccccc2)NC(=O)[C@@H](N)CSSC[C@@H](C(=O)O)NC(=O)[C@H](Cc2ccccc2)NC1=O`, the IC50 in assay [1] was greater than 1 µM; in assay [2] it was 0.905 µM; in assay [3], greater than 1 µM; in assay [4], 0.786 µM; in assay [5], greater than 1 µM.

In the case of `CC(C)NCc1ccc(C[C@@H]2NC(=O)[C@@H](Cc3c[nH]c4ccccc34)NC(=O)[C@@H]3CC(=O)NCCC[C@H](NC(=O)[C@H](Cc4ccccc4)NC(=O)[C@H]([C@@H](C)O)NC2=O)C(=O)N[C@@H](CO)C(=O)N[C@H](C(=O)O)CSSC[C@H](NC(=O)[C@@H](N)Cc2ccc(O)cc2)C(=O)N[C@@H](CCCCN)C(=O)N[C@@H](Cc2ccccc2)C(=O)N3)cc1`, the IC50 in assay [1], in assay [2], in assay [3], in assay [4] and in assay [5] was greater than 1 µM in each case.

For `CC(C)NCc1ccc(C[C@@H]2NC(=O)[C@@H](Cc3c[nH]c4ccccc34)NC(=O)[C@@H]3CCC(=O)NCC[C@H](NC(=O)[C@H]([C@@H](C)O)NC2=O)C(=O)N[C@@H]([C@@H](C)O)C(=O)N[C@@H](CO)C(=O)N[C@H](C(=O)O)CSSC[C@H](NC(=O)[C@@H](N)Cc2ccc(O)cc2)C(=O)N[C@@H](CCCCN)C(=O)N[C@@H](Cc2ccccc2)C(=O)N3)cc1`, the IC50 in assay [1], in assay [2], in assay [3], in assay [4] and in assay [5] was greater than 1 µM in each case.

Regarding `CC(C)NCc1ccc(C[C@@H]2NC(=O)[C@@H](Cc3c[nH]c4ccccc34)NC(=O)[C@H](Cc3ccccc3)NC(=O)[C@@H]3CCC(=O)NCCCC[C@H](NC(=O)[C@H](Cc4ccccc4)NC(=O)[C@H]([C@@H](C)O)NC2=O)C(=O)N[C@@H](CO)C(=O)N[C@H](C(=O)O)CSSC[C@H](NC(=O)[C@@H](N)Cc2ccc(O)cc2)C(=O)N[C@@H](CCCCN)C(=O)N3)cc1`, the IC50 in assay [1] was greater than 1 µM; in assay [2], greater than 1 µM; in assay [3] it was 0.208 µM; in assay [4] it was greater than 1 µM; in assay [5], greater than 1 µM.
